According to ChEMBL document CHEMBL2046298, “Lead optimization of purine based orally bioavailable Mps1 (TTK) inhibitors” (Bioorg Med Chem Lett, 2012):

What was measured:
[1] = Plasma concentration in CD-1 mouse at 10 mg/kg, po measured at 4 hrs; type: ADME, organism-based; set-up: dose 10 mg/kg, route oral
Summary of the method: (§1)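 Abbreviated PK screen: CD-1 mice dosed orally at 10 mg/kg in DMA/PEG 400 solution; plasma levels determined at 4 and 8 h post-dose.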

[2] = Plasma concentration in CD-1 mouse at 10 mg/kg, po measured at 8 hrs; type: ADME, organism-based; set-up: dose 10 mg/kg, route oral; summary of the method: as §1
[3] = AUC in CD-1 mouse at 10 mg/kg, po; type: ADME, organism-based; set-up: dose 10 mg/kg, route oral; details: plasma
Summary of the method: (§2)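 CD-1 mice given 10 mg/kg orally in a DMA/PEG 400 solution formulation; matched IV arm at 2.5 mg/kg in DMA/PEG 400 for %F.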

[4] = Cmax in CD-1 mouse at 10 mg/kg, po; type: ADME, organism-based; set-up: dose 10 mg/kg, route oral; details: in vivo; summary of the method: as §2
[5] = Oral bioavailability in CD-1 mouse at 10 mg/kg; type: ADME, organism-based; details: in vivo; summary of the method: as §2
[6] = Apparent permeability of the compound by PAMPA; type: ADME

Row | SMILES | concentration at 4 h [1] | concentration at 8 h [2] | AUC [3] | Cmax [4] | bioavailability [5] | Papp [6]
1 | COc1cc(N2CCC(CC(=O)N3CCCC3)CC2)ccc1Nc1nc(NC2CCCCC2)c2nc[nH]c2n1 | 138 ng/mL | 69.2 ng/mL | 1770 ng·h/mL | 1800 nM | 36% | 
2 | COc1cc(N2CCN(Cc3ccccn3)CC2)ccc1Nc1nc(NC2CCCCC2)c2nc[nH]c2n1 | 66.3 ng/mL | 2.9 ng/mL |  |  |  | 
3 | COc1cc(N2CCC(CC(=O)N3CCOCC3)CC2)ccc1Nc1nc(NC2CCCCC2)c2nc[nH]c2n1 | 97 ng/mL | 20.9 ng/mL | 1650 ng·h/mL | 1400 nM | 23.1% | 
4 | COc1cc(N2CCC(CC(=O)N3CCC(N(C)C)C3)CC2)ccc1Nc1nc(NC2CCCCC2)c2nc[nH]c2n1 (stereo not drawn) |  |  |  |  |  | impermeable
5 | COc1cc(N2CCN(C(=O)N3CCN(C)CC3)CC2)ccc1Nc1nc(NC2CCCCC2)c2[nH]cnc2n1 |  |  |  |  |  | impermeable
6 | COc1cc(N2CCC(CC(=O)N3CCN(C)CC3)CC2)ccc1Nc1nc(NC2CCCCC2)c2[nH]cnc2n1 | 180 ng/mL | 39.9 ng/mL | 547 ng·h/mL | 300 nM | 6.9% | 
7 | COc1cc(N2CCN(S(=O)(=O)CCCN3CCOCC3)CC2)ccc1Nc1nc(NC2CCCCC2)c2nc[nH]c2n1 | 156 ng/mL | 17.5 ng/mL | 1730 ng·h/mL | 1000 nM | 17.9% | 
8 | COc1cc(N2CCN(C(=O)N3CCC(O)C3)CC2)ccc1Nc1nc(NC2CCCCC2)c2nc[nH]c2n1 (stereo not drawn) |  |  |  |  |  | impermeable

Further lines, results first:

Row | concentration at 4 h [1] | concentration at 8 h [2] | AUC [3] | Cmax [4] | bioavailability [5] | Papp [6] | SMILES
9 | 105 ng/mL | 44.2 ng/mL | 1710 ng·h/mL | 2600 nM | 31% |  | COc1cc(N2CCC(N3CCOCC3)CC2)ccc1Nc1nc(NC2CCCCC2)c2nc[nH]c2n1
10 |  |  |  |  | 20% |  | Cc1cc(N2CCOCC2)ccc1Nc1nc(NC2CCCCC2)c2nc[nH]c2n1
11 | 435 ng/mL | 187 ng/mL | 10700 ng·h/mL | 2600 nM | > 83% |  | COc1cc(N2CCC(CN3CCOCC3)CC2)ccc1Nc1nc(NC2CCCCC2)c2nc[nH]c2n1
12 | 16.7 ng/mL | 1.68 ng/mL |  |  |  |  | COc1cc(N2CCC(C(=O)N3CCOCC3)CC2)ccc1Nc1nc(NC2CCCCC2)c2nc[nH]c2n1
